Residue numbers refer to the chain shown, from its start.
Legend:
Settings in all cases: stereoisomer not certain
OR2G2 (Homo sapiens) = target: T1, OR2G2 (Homo sapiens) (UniProt Q8NGZ5)
T1 sequence (whole entry): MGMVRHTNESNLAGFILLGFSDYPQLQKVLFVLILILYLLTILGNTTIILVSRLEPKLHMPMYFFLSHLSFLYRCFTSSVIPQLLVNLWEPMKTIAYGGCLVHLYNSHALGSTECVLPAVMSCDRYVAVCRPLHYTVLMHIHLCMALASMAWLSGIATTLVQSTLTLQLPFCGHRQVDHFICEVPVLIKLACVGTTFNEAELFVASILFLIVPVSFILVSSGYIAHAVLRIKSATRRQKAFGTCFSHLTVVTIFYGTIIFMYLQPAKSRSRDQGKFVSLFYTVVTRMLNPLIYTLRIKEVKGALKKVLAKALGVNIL
Procedure, shortened: (§1)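 Whether a receptor–molecule pair is responsive (active) rests on the original authors' judgment that its measured signal was statistically different from baseline. Pairs without that judgment are non-responsive (inactive). Sources used varied assay methods, commonly transient luciferase assays in mammalian cell lines.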

OR2F1 (Homo sapiens) = target: T2, OR2F1 (Homo sapiens) (UniProt Q13607)
T2 sequence (whole entry): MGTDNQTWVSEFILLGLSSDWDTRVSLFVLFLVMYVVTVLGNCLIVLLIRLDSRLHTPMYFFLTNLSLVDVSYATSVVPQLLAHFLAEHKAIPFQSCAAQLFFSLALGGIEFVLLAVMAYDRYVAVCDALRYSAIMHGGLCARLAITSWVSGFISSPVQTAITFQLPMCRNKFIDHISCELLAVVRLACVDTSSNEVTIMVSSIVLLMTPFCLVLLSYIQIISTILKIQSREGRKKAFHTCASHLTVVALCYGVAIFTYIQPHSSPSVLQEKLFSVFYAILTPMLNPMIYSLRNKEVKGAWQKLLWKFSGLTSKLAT
Procedure, shortened: as §1

OR2F2 (Homo sapiens) = target: T3, OR2F2 (Homo sapiens) (UniProt O95006)
T3 sequence (whole entry): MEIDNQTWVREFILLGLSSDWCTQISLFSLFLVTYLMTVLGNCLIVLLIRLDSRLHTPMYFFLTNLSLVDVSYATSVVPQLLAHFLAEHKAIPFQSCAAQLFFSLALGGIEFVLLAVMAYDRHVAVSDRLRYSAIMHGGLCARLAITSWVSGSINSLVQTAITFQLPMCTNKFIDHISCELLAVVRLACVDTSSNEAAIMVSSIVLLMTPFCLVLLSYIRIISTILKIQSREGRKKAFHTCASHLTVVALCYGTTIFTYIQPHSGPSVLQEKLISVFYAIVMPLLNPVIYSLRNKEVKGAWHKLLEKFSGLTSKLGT
Procedure, shortened: as §1

OR2G3 (Homo sapiens) = target: T4, OR2G3 (Homo sapiens) (UniProt Q8NGZ4)
T4 sequence (whole entry): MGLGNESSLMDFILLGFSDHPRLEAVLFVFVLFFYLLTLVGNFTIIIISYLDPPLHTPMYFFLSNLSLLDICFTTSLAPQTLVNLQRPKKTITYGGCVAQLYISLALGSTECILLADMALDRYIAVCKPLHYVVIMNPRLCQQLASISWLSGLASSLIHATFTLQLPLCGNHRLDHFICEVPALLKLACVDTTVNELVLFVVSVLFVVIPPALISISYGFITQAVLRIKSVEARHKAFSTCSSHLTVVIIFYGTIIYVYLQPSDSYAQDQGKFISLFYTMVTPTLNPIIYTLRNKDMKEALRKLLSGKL
Procedure, shortened: as §1

OR2G6 (Homo sapiens) = target: T5, OR2G6 (Homo sapiens) (UniProt Q5TZ20)
T5 sequence (whole entry): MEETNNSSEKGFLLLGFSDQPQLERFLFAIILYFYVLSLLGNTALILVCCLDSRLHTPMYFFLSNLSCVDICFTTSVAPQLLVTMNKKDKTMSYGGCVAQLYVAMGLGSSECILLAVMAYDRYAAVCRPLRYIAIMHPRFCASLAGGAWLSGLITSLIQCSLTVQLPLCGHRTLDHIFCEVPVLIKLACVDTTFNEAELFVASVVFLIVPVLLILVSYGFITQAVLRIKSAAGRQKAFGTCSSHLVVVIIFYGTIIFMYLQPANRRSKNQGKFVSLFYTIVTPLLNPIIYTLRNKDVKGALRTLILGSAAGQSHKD
Procedure, shortened: as §1

OR2H1 (Homo sapiens) = target: T6, OR2H1 (Homo sapiens) (UniProt Q9GZK4)
T6 sequence (whole entry): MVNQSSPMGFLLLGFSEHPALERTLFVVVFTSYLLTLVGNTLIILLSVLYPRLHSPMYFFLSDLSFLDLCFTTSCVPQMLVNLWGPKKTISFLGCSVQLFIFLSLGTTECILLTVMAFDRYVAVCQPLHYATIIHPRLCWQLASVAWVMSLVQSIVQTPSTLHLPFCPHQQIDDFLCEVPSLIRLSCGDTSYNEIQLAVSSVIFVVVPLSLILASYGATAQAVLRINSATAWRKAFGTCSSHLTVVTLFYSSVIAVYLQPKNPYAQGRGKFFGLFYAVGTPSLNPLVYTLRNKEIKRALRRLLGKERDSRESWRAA
Procedure, shortened: as §1

OR2H2 (Homo sapiens) = target: T7, OR2H2 (Homo sapiens) (UniProt O95918)
T7 sequence (whole entry): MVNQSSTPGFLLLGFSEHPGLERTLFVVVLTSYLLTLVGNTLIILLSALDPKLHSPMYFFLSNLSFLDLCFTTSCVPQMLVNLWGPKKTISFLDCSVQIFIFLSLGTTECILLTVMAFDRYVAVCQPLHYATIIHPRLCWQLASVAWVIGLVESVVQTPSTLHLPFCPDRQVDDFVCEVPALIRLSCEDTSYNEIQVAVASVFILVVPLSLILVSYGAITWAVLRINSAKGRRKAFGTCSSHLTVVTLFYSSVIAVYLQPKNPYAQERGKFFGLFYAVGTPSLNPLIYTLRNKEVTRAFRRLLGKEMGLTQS
Procedure, shortened: as §1

OR2J1 (Homo sapiens) = target: T8, OR2J1 (Homo sapiens) (UniProt Q9GZK6)
T8 sequence (whole entry): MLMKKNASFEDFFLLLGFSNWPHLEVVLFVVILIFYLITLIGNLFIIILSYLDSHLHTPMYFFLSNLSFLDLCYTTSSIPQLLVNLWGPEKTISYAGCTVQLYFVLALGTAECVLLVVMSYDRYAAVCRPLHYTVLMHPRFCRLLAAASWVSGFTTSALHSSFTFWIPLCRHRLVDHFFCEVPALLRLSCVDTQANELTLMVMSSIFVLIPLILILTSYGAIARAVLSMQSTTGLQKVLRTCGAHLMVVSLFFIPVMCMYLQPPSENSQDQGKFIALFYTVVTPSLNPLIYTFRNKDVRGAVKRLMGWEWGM
Procedure, shortened: as §1

OR2J2 (Homo sapiens) = target: T9, OR2J2 (Homo sapiens) (UniProt O76002)
T9 sequence (whole entry): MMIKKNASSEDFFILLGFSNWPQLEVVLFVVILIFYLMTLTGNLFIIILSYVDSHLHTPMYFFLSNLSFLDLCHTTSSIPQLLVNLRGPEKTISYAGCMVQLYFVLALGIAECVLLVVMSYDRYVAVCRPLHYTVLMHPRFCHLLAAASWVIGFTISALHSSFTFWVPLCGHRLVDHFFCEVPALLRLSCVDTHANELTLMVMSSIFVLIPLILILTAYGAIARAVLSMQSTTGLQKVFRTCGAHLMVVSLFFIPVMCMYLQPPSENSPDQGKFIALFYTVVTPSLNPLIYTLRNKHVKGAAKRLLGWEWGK
Procedure, shortened: as §1

OR2J3 (Homo sapiens) = target: T10, OR2J3 (Homo sapiens) (UniProt O76001)
T10 sequence (whole entry): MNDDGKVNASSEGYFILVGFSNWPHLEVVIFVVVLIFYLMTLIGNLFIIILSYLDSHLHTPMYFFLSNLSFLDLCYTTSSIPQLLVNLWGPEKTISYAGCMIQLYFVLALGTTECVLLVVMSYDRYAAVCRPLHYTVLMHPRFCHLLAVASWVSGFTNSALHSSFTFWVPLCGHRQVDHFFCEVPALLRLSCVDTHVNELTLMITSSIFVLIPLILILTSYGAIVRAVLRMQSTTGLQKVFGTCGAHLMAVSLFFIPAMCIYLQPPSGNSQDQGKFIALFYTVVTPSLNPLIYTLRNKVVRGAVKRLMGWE
Procedure, shortened: as §1

OR2K2 (Homo sapiens) = target: T11, OR2K2 (Homo sapiens) (UniProt Q8NGT1)
T11 sequence (whole entry): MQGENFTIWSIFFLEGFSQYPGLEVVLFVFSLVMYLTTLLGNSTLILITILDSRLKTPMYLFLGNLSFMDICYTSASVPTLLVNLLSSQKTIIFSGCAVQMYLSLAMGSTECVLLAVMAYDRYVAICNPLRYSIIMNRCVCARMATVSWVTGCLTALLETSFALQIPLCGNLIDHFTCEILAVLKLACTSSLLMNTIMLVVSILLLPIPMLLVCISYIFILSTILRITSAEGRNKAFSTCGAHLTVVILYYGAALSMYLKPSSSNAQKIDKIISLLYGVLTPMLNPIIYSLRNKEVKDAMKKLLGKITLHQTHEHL
Procedure, shortened: as §1

OR2F1 = test system: OR2F1
Procedure, shortened: as §1

OR2G2 L167P R236G = test system: T12, OR2G2 L167P R236G
T12 sequence (whole entry): T1 sequence (whole entry) with L167P, R236G
Procedure, shortened: as §1

OR2G3 I289V = test system: T13, OR2G3 I289V
T13 sequence (whole entry): T4 sequence (whole entry) with I289V
Procedure, shortened: as §1

OR2H2 = test system: T14, OR2H2
T14 sequence (whole entry): T7 sequence (whole entry) with L30F, A48V
Procedure, shortened: as §1

OR2J1 L14I V182A = test system: T15, OR2J1 L14I V182A
T15 sequence (whole entry): T8 sequence (whole entry) with L14I, V182A
Procedure, shortened: as §1

OR2J2 = test system: T16, OR2J2
T16 sequence (whole entry): T9 sequence (whole entry) with H74Y, A111T, A146V, A218T
Procedure, shortened: as §1

OR2J3 = test system: T17, OR2J3
T17 sequence (whole entry): T10 sequence (whole entry) with V228I, I261M
Procedure, shortened: as §1

OR2J1 [1] = test system: OR2J1
Procedure, shortened: as §1
Target sequence in this assay (as listed by the source): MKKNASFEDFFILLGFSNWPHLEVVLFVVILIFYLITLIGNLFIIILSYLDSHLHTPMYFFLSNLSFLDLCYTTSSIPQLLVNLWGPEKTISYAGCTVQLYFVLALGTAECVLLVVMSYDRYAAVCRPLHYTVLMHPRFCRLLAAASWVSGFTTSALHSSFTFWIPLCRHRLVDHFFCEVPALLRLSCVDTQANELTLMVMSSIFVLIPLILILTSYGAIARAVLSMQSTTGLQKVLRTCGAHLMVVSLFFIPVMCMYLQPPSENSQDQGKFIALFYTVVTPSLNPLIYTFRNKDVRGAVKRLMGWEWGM

OR2J1 [2] = test system: OR2J1; remark: listed apart in the source
Procedure, shortened: as §1

Measured: odorant receptor agonist call;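 also: active if original authors judged signal statistically different from baseline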

OR2F1, sequence (as listed by the source): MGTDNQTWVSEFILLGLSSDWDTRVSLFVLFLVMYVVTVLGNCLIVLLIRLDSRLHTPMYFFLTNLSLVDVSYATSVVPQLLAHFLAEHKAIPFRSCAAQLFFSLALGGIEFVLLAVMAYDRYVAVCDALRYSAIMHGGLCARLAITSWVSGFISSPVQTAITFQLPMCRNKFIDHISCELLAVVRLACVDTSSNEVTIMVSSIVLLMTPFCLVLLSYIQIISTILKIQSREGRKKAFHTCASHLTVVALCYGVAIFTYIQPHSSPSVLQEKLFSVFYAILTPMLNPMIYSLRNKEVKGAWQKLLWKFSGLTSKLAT

COc1ccc(C)cc1
inactive: OR2G2 (Homo sapiens)

CCCCC1CCC(=O)O1 (stereo not drawn)
inactive: OR2G2 (Homo sapiens)

CC1=CCC2CC1C2(C)C (stereo not drawn)
inactive: OR2G2 (Homo sapiens)

CCC(S)C(C)CO (stereo not drawn)
inactive: OR2F1 (Homo sapiens) | OR2F2 (Homo sapiens) | OR2G2 (Homo sapiens) | OR2G3 (Homo sapiens) | OR2G6 (Homo sapiens) | OR2H1 (Homo sapiens) | OR2H2 (Homo sapiens) | OR2J1 (Homo sapiens) | OR2J2 (Homo sapiens) | OR2J3 (Homo sapiens) | OR2K2 (Homo sapiens)

CCCCCC(=O)C(C)C(C)=O (stereo not drawn)
inactive: OR2F1 (Homo sapiens) | OR2F2 (Homo sapiens) | OR2G2 (Homo sapiens) | OR2G3 (Homo sapiens) | OR2G6 (Homo sapiens) | OR2H1 (Homo sapiens) | OR2H2 (Homo sapiens) | OR2J1 (Homo sapiens) | OR2J2 (Homo sapiens) | OR2J3 (Homo sapiens) | OR2K2 (Homo sapiens)

O=C([O-])C[SH2+]
inactive: OR2F1

Cc1cnc(C)c(C)n1
not listed: OR2J2 (Homo sapiens) | OR2F1 | OR2J1 [1] | OR2J1 [2]
inactive: all other assays above

OCc1ccccc1
inactive: OR2G2 (Homo sapiens)

COC1CC2CC1C1CC(C=O)CC21 (stereo not drawn)
inactive: OR2G2 (Homo sapiens)

CCCCCC(S)C(C)CO (stereo not drawn)
inactive: OR2F1 (Homo sapiens) | OR2F2 (Homo sapiens) | OR2G2 (Homo sapiens) | OR2G3 (Homo sapiens) | OR2G6 (Homo sapiens) | OR2H1 (Homo sapiens) | OR2H2 (Homo sapiens) | OR2J1 (Homo sapiens) | OR2J2 (Homo sapiens) | OR2J3 (Homo sapiens) | OR2K2 (Homo sapiens)

CCCCCCC=CCCC=O
not listed: OR2F1 | OR2J2 | OR2J1 [1] | OR2J1 [2]
inactive: all other assays above

CCc1ccc(CC(C)(C)C=O)cc1
inactive: OR2G2 (Homo sapiens)

CC(=O)C=CC1=C(C)CCCC1(C)C
inactive: OR2G2 (Homo sapiens)

CCC1OC(=O)C(O)=C1C (stereo not drawn)
not listed: OR2J2 (Homo sapiens) | OR2F1 | OR2J1 [1] | OR2J1 [2]
inactive: all other assays above

CC1=C(O)C(=O)C(C)O1 (stereo not drawn)
not listed: OR2J2 (Homo sapiens) | OR2F1 | OR2J1 [1] | OR2J1 [2]
inactive: all other assays above

CCCC(C)=CC(=O)O
inactive: OR2J1 [1] | OR2J1 [2]

O=c1ccc2ccccc2o1
inactive: OR2J1 [2]

Source: the M2OR odorant receptor database
